Experimental data of several laboratories.
Each line is one published result; the experiments were not run side by side.
Target: Vascular endothelial growth factor receptor 3 (FLT4, Homo sapiens, UniProt P35916)

SMILES	assay	setting	endpoint	result
CN(C(=O)c1ccccc1)c1cc(N(C)c2ccc3c(c2)CCc2ccc(C(=O)NCCN4CCOCC4)cc2C3=O)ccc1F	cell-free assay, competition with immobilised ligand	1 µM	remaining binding	87%
Cc1ccc(C(=O)NCc2ccsc2)cc1C#Cc1cn(C(C)C)c2ncnc(N)c12	enzyme activity, inhibitor	1 µM	activity vs control	-1%
O=C1NC(=O)c2cc(Nc3ccc(F)cc3)c(Nc3ccc(F)cc3)cc21	cell-free assay	0.5 µM	remaining signal	102%
CC(=O)C1=C(C)N(c2cccc(C(F)(F)F)c2)C(=O)N[C@@H]1c1ccc(C#N)nc1	cell-free assay, competition with immobilised ligand	1 µM	remaining binding	100%
CC(C)(O)[C@H]1CC[C@H](Nc2ccc3ncc(-c4cccc(C(F)(F)F)c4)n3n2)CC1	enzyme activity, inhibitor	1 µM	remaining activity	83.5%
CC(C)(C)c1nc2c(s1)c1nc(N)ncc1c1ccc(NS(=O)(=O)c3c(F)cccc3F)c(F)c12	enzyme activity, inhibitor, radiometric	1 µM	remaining activity	76%
CC[C@H](CO)Nc1nc(NCc2ccccc2)c2ncn(C(C)C)c2n1	cell-free assay	0.5 µM	remaining signal	94%
CC(=O)N1CCC(c2ccc(C(=O)NC(=N)N)cc2C(F)(F)F)CC1	cell-free assay, competition with immobilised ligand	1 µM	remaining binding	89%
COc1cc2ncnc(Nc3ccc(Oc4ccccc4)cc3C)c2cc1OC	enzyme activity, inhibitor	1 µM	inhibition	17%
Nc1ncnc2occ(-c3ccc(NC(=O)Nc4cc(C(F)(F)F)ccc4F)cc3)c12	cell-free assay	20 µM	remaining signal	0%
O=C(Nc1cnn(-c2csc(C(=O)NC3COC3)c2)c1)Nc1ccccc1Cl	enzyme activity, inhibitor	5 µM	remaining activity	93.5%
O=C(O)c1cc(-c2ccc(C3CCNCC3)cc2)c2ccc(-c3ccc(C(F)(F)F)cc3)cc2c1	cell-free assay, competition with immobilised ligand	1 µM	remaining binding	100%
O=C1Nc2ccc(Cl)cc2C1=Cc1cc(Cl)c(O)c(Cl)c1	cell-free assay	0.5 µM	remaining signal	87.3%
Cc1sc(C(=O)NC2COC2)cc1-n1cc(NC(=O)Nc2c(F)cccc2Cl)cn1	enzyme activity, inhibitor	10 µM	remaining activity	79.2%
COc1cc(Cl)c(C(=O)N[C@@H](CN[C@H]2CC[C@@H](N)CC2)Cc2ccc(C#N)cc2)cc1-c1ccc(CN[C@H](C)c2ccc(C)cc2)o1	enzyme activity, inhibitor	1 µM	remaining activity	93%
CCOc1cc(-c2nncn2C)ccc1Nc1ncc2cc(C)nc(NCC(C)(C)C)c2n1	enzyme activity, inhibitor, FRET	1 µM	inhibition	23%
Cc1cc(NC(=O)c2cccc(S(F)(F)(F)(F)F)c2)cc(-n2ccn3nc(-c4cccnc4)cc23)c1	cell-free assay, competition with immobilised ligand	1 µM	remaining binding	82.3%
N#CCCc1ccc2c(c1)-c1[nH]c3ccc([N+](=O)[O-])cc3c1CC(=O)N2	cell-free assay	0.5 µM	remaining signal	66.5%
C[C@@H]1CN(c2cc(-c3n[nH]c4ccc(OC5(C)CC5)cc34)ncn2)C[C@H](C)O1	cell-free assay, competition with immobilised ligand	0.1 µM	remaining binding	100%
CCCS(=O)(=O)Nc1ccc(F)c(C(=O)c2c[nH]c3ncc(-c4ccc(Cl)cc4)cc23)c1F	enzyme activity, inhibitor	1 µM	inhibition	< 10%
